Compound activity deposited in PubChem by Johns Hopkins Ion Channel Center.
KCNK3 block = human KCNK3 channel inhibition, primary screen; 340,000 tested, 0.84% active; O14649; B-score at 10 µM; CHO-KCNK3 thallium flux, FluxOR fluorescence; hits give low values; AID 602410;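 active means B-score under library mean minus 4 SD, starting fluorescence ratio at most library mean plus 5 SD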;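 further: more negative B-score means stronger inhibition of thallium flux through KCNK3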
KCNQ1 inh = inhibitors of human KCNQ1 potassium channel | P51787 | CHO-K1 KCNQ1, FluxOR thallium flux fluorescence; hits give high values | B-score at 10 µM | 310,000 tested, 1.3% active;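 active means compounds whose thallium flux B-score, printed positive for inhibition, exceeds three library SD while starting fluorescence stays within three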;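 further: channel opened by potassium depolarization with thallium stimulus after 20 min compound exposure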
KCNK9 inh = blocks the human KCNK9 two-pore domain potassium channel; Q9NPC2; HEK293 KCNK9, FluxOR thallium flux fluorescence; hits give low values; B-score at 10 µM; 310,000 tested, 1.2% active; AID 488922;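 active means ratio B-score over 3 SD below the library mean, with starting fluorescence within 5 SD of its mean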;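 further: negative B-score means less thallium flux so channel inhibition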
KCNQ1 act = potentiates or activates the human KCNQ1 potassium channel. P51787. CHO-K1 KCNQ1, thallium flux FluxOR fluorescence; hits give high values. B-score at 10 µM. 310,000 tested, 0.35% active. AID 2648;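 active means fluorescence ratio B-score, a plate-corrected score, at least three library SD, with initial intensity B-score within 5 SD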
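Material: CHO-K1 cells stably expressing KCNQ1. Medium: assay buffer for compound exposure, DMSO matched across wells. Reagent: K+/Tl+ depolarizing stimulus. Compound dosing: single-concentration screen. Times: 37 °C overnight plating, 90-min dark dye load, 20-min compound pretreatment. Technique: FluxOR Tl+ flux fluorescence.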
hERG protect = shields human hERG channel from block by proarrhythmic agents | Q12809 | CHO-hERG, FluxOR thallium flux, dofetilide IC70 present | activation (rescue from dofetilide block), less the hit threshold, % at 10 µM | 310,000 tested, 0.51% active;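 active means activation above the mean of controls blocked by dofetilide plus 5 SD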;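 further: thallium influx through hERG after potassium depolarization seen as dye fluorescence rise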
* = called active by the depositor. The list is not random: actives were taken first. Their share in the collection is about 3.1%.

For C/C(=N\NC(=O)CSCc1ccccc1Cl)c1cc(O)ccc1O the results were KCNK3 block inactive, KCNQ1 inh inactive, KCNK9 inh inactive, KCNQ1 act inactive and hERG protect 4.7*.
Cc1ccc(S(=O)(=O)NC(=O)Nc2nccs2)cc1 was read as KCNK3 block inactive, KCNQ1 inh inactive, KCNK9 inh inactive, KCNQ1 act inactive and hERG protect -2.
`COc1ccc(C(=O)Nc2cc(OC)ccc2OC)cc1` gave KCNK3 block inactive, KCNQ1 inh inactive, KCNK9 inh inactive, KCNQ1 act inactive and hERG protect -8.
`CCCCCCCc1n[nH]c(=S)n1Cc1ccccc1` gave KCNK3 block inactive, KCNQ1 inh inactive, KCNK9 inh inactive, KCNQ1 act inactive and hERG protect -8.
For CCOC(=O)COn1c(-c2cccc(Cl)c2)nc2ccc([N+](=O)[O-])cc21 the results were KCNK3 block inactive, KCNQ1 inh 6*, KCNK9 inh inactive, KCNQ1 act inactive and hERG protect -12.
For CCOC(=O)c1sc(NC(=O)Nc2ccccc2Cl)cc1C the results were KCNK3 block inactive, KCNQ1 inh inactive, KCNK9 inh inactive, KCNQ1 act inactive and hERG protect -11.
Screening CCn1c(=NC(=O)CN2C(=O)CCC2=O)sc2c(OC)ccc(OC)c21 returned KCNK3 block inactive, KCNQ1 inh inactive, KCNK9 inh inactive, KCNQ1 act inactive and hERG protect -5.
Screening CC(=O)c1ccc(OC(C)C(=O)OCC(=O)NCCc2ccccc2)cc1 (stereo unspecified) returned KCNK3 block inactive.
Cc1ccc(CN(c2ccc(C(=O)NCC3CCCO3)cc2)S(C)(=O)=O)cc1 (stereo unspecified) was read as KCNK3 block inactive, KCNQ1 inh inactive, KCNK9 inh inactive, KCNQ1 act inactive and hERG protect -8.
Screening Cc1ccc(NC(=O)COC(=O)c2cc(-c3cccs3)nn2-c2ccccc2)cc1[N+](=O)[O-] returned KCNK3 block inactive, KCNQ1 inh inactive, KCNK9 inh inactive, KCNQ1 act inactive and hERG protect -5.
`O=C(Nc1ccccc1Cl)c1cccc(NC(=O)C2CCCC2)c1` gave KCNK3 block inactive, KCNQ1 inh inactive, KCNK9 inh -6.9*, KCNQ1 act inactive and hERG protect -12.
For Cc1cccc(N2C(=O)C(Oc3ccc(Cl)cc3Cl)C2C(=O)O)c1C (stereo unspecified) the results were KCNK3 block inactive, KCNQ1 inh inactive, KCNK9 inh inactive, KCNQ1 act inactive and hERG protect -5.
For COc1ccc(S(=O)(=O)N(C)C)cc1NCC(=O)Nc1cccc2ccccc12 the results were KCNK3 block inactive, KCNQ1 inh inactive, KCNK9 inh -7.4*, KCNQ1 act inactive and hERG protect -15.
`Cc1cc(C(F)(F)F)n(-c2nc(C(=O)NN)cs2)n1` gave KCNK3 block inactive, KCNQ1 inh inactive, KCNK9 inh inactive, KCNQ1 act inactive and hERG protect 5.0*.
Cc1cc(C)nc(N/C(=N\S(=O)(=O)Cc2ccccc2)Nc2cccc(Cl)c2C)n1 was read as KCNK3 block inactive, KCNQ1 inh inactive, KCNK9 inh inactive, KCNQ1 act inactive and hERG protect -17.
For O=C(CCl)NCCCN(C(=O)C(Cl)Cl)c1ccc([N+](=O)[O-])cc1 the results were KCNK3 block inactive, KCNQ1 inh inactive, KCNK9 inh inactive, KCNQ1 act inactive and hERG protect -7.
Screening CCOC(=O)C1=C(Cn2cnc3ccccc32)NC(=O)NC1c1cc(C)ccc1C (stereo unspecified) returned KCNK3 block inactive, KCNQ1 inh inactive, KCNK9 inh inactive, KCNQ1 act inactive and hERG protect 13*.
O=[N+]([O-])/C=C/c1cc2ccccc2[nH]1 was read as KCNK3 block inactive, KCNQ1 inh 6*, KCNK9 inh inactive, KCNQ1 act inactive and hERG protect -9.
For CC(=O)c1cc(C#N)c(N2CCN(c3ccccc3)CC2)nc1C the results were KCNK3 block inactive, KCNQ1 inh inactive, KCNK9 inh inactive, KCNQ1 act inactive and hERG protect -4.
`Cc1ccc(C(=O)O/N=C(\N)c2ccc(Br)cc2)cc1C` gave KCNK3 block inactive, KCNQ1 inh inactive, KCNK9 inh inactive, KCNQ1 act inactive and hERG protect 6.4*.
